{
  "source": "ChEMBL document CHEMBL4725470",
  "about": "“Synthesis and Biological Evaluation of Pyrroloindolines as Positive Allosteric Modulators of the α1β2γ2 GABA Receptor” (ACS Med Chem Lett, 2020)",
  "key": {"[1]": {"target": "T1, GABA-A receptor; alpha-1/beta-2/gamma-2 (Homo sapiens) (UniProt P14867+P47870+P18507)", "test": "Positive allosteric modulator activity at human alpha1beta2Sgamma2S GABA-A receptor expressed in Xenopus laevis oocytes assessed as potentiation of EC10 GABA response by two electrode voltage-clamp assay relative to control", "assay_type": "cell-based", "conditions": "Oocyte", "summary_of_the_method": "(§1)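 Same sequence as the EC50 potentiation protocol: baseline GABA doses, ligand alone, 30 s incubation, then coapplication, then two GABA check doses. Here 40 μM PAM is coapplied with an EC10–15 GABA dose. The EC10–15 for each mutant receptor was verified from full GABA dose–response curves.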"}, "[2]": {"target": "T1, GABA-A receptor; alpha-1/beta-2/gamma-2 (Homo sapiens)", "test": "Positive allosteric modulator activity at human alpha1beta2Sgamma2S GABA-A receptor expressed in Xenopus laevis oocytes in presence of EC50 GABA by two electrode voltage-clamp assay", "assay_type": "cell-based", "conditions": "Oocyte, filed as positive allosteric modulator"}, "[3]": {"target": "T1, GABA-A receptor; alpha-1/beta-2/gamma-2 (Homo sapiens)", "test": "Positive allosteric modulator activity at human alpha1beta2Sgamma2S GABA-A receptor expressed in Xenopus laevis oocytes assessed as potentiation of EC50 GABA response at 40 uM by two electrode voltage-clamp assay relative to control", "assay_type": "cell-based", "conditions": "Oocyte", "summary_of_the_method": "(§2)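 Two-electrode voltage clamp in oocytes. Three GABA EC50 applications set the baseline. The test ligand alone is then given at 40 μM, followed after a 30 s incubation by GABA EC50 plus 40 μM ligand. Two further GABA EC50 doses check receptor function after modulation. Result is the percent change relative to the GABA-only baseline.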"}, "[4]": {"target": "GABA-A receptor; GABA-A site (alpha1/beta2 interface) (Homo sapiens) (UniProt P14867+P47870)", "test": "Positive allosteric modulator activity at human alpha1beta2S GABA-A receptor expressed in Xenopus laevis oocytes assessed as potentiation of EC50 GABA response at 40 uM by two electrode voltage-clamp assay relative to control", "assay_type": "cell-based", "conditions": "Oocyte", "summary_of_the_method": "as §2"}, "Oocyte [5]": {"system": "Oocyte", "test": "Positive allosteric modulator activity at human GABA-A receptor alpha1beta2Sgamma2S H129R mutant expressed in Xenopus laevis oocytes assessed as potentiation of EC10 GABA response by two electrode voltage-clamp assay relative to control", "assay_type": "cell-based", "conditions": "filed as positive allosteric modulator", "summary_of_the_method": "as §1"}, "Oocyte [6]": {"system": "Oocyte", "test": "Positive allosteric modulator activity at human GABA-A receptor alpha1beta2Sgamma2S Y209Q mutant expressed in Xenopus laevis oocytes assessed as potentiation of EC10 GABA response by two electrode voltage-clamp assay relative to control", "assay_type": "cell-based", "conditions": "filed as positive allosteric modulator", "summary_of_the_method": "as §1"}, "Oocyte [7]": {"system": "Oocyte", "test": "Positive allosteric modulator activity at human GABA-A receptor alpha1beta2Sgamma2S Q88C mutant expressed in Xenopus laevis oocytes assessed as potentiation of EC10 GABA response by two electrode voltage-clamp assay relative to control", "assay_type": "cell-based", "conditions": "filed as positive allosteric modulator", "summary_of_the_method": "as §1"}, "Oocyte [8]": {"system": "Oocyte", "test": "Positive allosteric modulator activity at human GABA-A receptor alpha1beta2Sgamma2S S297I/N289I/S319I triple mutant expressed in Xenopus laevis oocytes assessed as potentiation of EC10 GABA response by two electrode voltage-clamp assay relative to control", "assay_type": "cell-based", "summary_of_the_method": "as §1"}, "[9]": {"test": "Positive allosteric modulator activity at rat alpha1beta2gamma2L GABA-A receptor expressed in Xenopus laevis oocytes in presence of EC2-5 GABA by two-electrode voltage clamp assay", "assay_type": "cell-based", "conditions": "Oocyte"}, "[10]": {"target": "T1, GABA-A receptor; alpha-1/beta-2/gamma-2 (Homo sapiens)", "test": "Agonist activity at human alpha1beta2Sgamma2S GABA-A receptor expressed in Xenopus laevis oocytes by two electrode voltage-clamp assay", "assay_type": "cell-based", "conditions": "Oocyte, filed as agonist", "summary_of_the_method": "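Test ligand applied alone at 40 μM to oocytes expressing human α1β2γ2 receptors. Current read by two-electrode voltage clamp and compared with GABA EC50 responses recorded in the same sequence.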"}, "[11]": {"target": "T2, GABA-A receptor; alpha-1/beta-2/gamma-2 (Homo sapiens, UniProt P14867+P18507+P47870)", "T2 sequence (P14867 whole entry)": "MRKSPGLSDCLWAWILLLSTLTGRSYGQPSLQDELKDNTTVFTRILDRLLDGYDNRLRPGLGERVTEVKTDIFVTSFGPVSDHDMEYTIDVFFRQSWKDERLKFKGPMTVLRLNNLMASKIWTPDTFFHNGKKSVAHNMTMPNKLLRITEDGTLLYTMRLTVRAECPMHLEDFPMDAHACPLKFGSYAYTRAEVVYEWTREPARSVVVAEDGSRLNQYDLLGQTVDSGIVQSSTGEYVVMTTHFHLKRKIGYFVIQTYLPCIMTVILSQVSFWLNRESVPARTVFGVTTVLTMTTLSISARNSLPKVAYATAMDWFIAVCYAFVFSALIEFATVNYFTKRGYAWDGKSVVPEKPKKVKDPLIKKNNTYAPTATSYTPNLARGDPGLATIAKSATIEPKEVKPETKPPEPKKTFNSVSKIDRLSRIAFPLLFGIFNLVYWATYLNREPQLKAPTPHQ", "T2 sequence (P47870 whole entry)": "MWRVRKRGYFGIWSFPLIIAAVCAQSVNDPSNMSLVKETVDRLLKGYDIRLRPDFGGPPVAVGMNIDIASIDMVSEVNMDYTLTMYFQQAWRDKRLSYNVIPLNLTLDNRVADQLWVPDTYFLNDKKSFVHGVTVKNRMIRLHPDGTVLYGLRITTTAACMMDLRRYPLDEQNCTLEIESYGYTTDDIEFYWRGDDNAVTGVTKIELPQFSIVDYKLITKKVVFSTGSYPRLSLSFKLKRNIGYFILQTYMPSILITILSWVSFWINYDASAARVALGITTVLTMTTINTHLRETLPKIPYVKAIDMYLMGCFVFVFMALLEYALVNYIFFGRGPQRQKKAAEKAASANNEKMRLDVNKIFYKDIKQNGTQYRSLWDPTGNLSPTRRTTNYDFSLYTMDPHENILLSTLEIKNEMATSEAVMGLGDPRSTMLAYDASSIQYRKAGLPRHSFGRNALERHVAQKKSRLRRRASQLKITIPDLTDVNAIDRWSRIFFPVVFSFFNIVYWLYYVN", "T2 sequence (P18507 whole entry)": "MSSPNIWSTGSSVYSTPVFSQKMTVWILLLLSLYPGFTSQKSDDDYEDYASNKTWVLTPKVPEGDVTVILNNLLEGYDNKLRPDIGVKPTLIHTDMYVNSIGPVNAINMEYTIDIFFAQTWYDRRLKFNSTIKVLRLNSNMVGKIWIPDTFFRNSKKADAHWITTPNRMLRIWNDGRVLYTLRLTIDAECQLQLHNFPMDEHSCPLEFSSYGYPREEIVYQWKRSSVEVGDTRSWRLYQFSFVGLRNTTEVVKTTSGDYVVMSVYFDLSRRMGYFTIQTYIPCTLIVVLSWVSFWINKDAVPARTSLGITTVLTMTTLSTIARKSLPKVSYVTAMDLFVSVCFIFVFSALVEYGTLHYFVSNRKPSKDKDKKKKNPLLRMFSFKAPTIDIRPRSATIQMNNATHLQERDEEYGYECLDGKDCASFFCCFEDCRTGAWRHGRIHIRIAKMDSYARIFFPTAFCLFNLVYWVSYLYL", "test": "Positive allosteric modulator activity at human alpha1beta2Sgamma2S GABA-A receptor expressed in Xenopus laevis oocytes in presence of EC5 GABA by two electrode voltage-clamp assay", "assay_type": "cell-based, Oocyte", "summary_of_the_method": "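Modulator dose–response with each concentration coapplied with GABA EC5. The peak current at GABA EC5 alone was subtracted from all responses, and the EC50 was taken from the fitted curve.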"}, "[12]": {"conditions": "filed as positive allosteric modulator"}},
  "note": "Active and inactive are the calls of the source. No cut-off for these calls is given here.",
  "data": [
    {"smiles": "CN1CC[C@@]2(O)c3ccccc3N(C)[C@@]12c1ccc(Br)cc1", "values": [
      {"measurement": "Activity", "setting": "[1]; [12]", "result": 155, "unit": "%"}
    ]},
    {"smiles": "CN1CC[C@]2(O)c3ccccc3N(C)[C@]12c1ccccc1", "note": "(racemic)", "values": [
      {"measurement": "Activity", "setting": "[2]", "result": "Active"},
      {"measurement": "Activity", "setting": "[3]", "result": 17, "unit": "%"},
      {"measurement": "Activity", "setting": "[4]", "result": 28, "unit": "%"},
      {"measurement": "Activity", "setting": "[1]; [12]", "result": 62, "unit": "%"},
      {"measurement": "Activity", "setting": "Oocyte [5]", "result": "Active"},
      {"measurement": "Activity", "setting": "Oocyte [6]", "result": "Active"},
      {"measurement": "Activity", "setting": "Oocyte [7]", "result": "Active"},
      {"measurement": "Activity", "setting": "Oocyte [8]", "result": 1, "unit": "%"}
    ]},
    {"smiles": "Cc1ccc(-c2nc3ccc(C)cn3c2CC(=O)N(C)C)cc1", "note": "[ZOLPIDEM]", "values": [
      {"measurement": "EC50", "setting": "[9]", "result": 340, "unit": "nM"}
    ]},
    {"smiles": "CN1c2ccccc2[C@@]2(O)CCN[C@@]12c1ccccc1", "values": [
      {"measurement": "Activity", "setting": "[1]; [12]", "result": 41, "unit": "%"}
    ]},
    {"smiles": "CN1CC[C@]2(O)c3cc(C(F)(F)F)ccc3N(C)[C@]12c1ccccc1", "values": [
      {"measurement": "Activity", "setting": "[1]; [12]", "result": 108, "unit": "%"}
    ]},
    {"smiles": "CCN(CC)CCN1C(=O)CN=C(c2ccccc2F)c2cc(Cl)ccc21", "note": "[FLURAZEPAM]", "values": [
      {"measurement": "EC50", "setting": "[9]", "result": 270, "unit": "nM"}
    ]},
    {"smiles": "CN1CC[C@]2(O)c3cc(Br)ccc3N(C)[C@]12c1ccccc1", "values": [
      {"measurement": "Activity", "setting": "[1]; [12]", "result": 213, "unit": "%"},
      {"measurement": "Activity", "setting": "[10]", "result": "Active"}
    ]},
    {"smiles": "CN1CC[C@@]2(O)c3ccccc3N(C)[C@@]12c1ccccc1", "values": [
      {"measurement": "Activity", "setting": "[4]", "result": 9.2, "unit": "%"}
    ]},
    {"smiles": "CN1CC[C@]2(O)c3ccccc3N(C)[C@]12c1ccccc1", "note": "[listing 1 of 2 here]", "values": [
      {"measurement": "Activity", "setting": "[3]", "result": 16, "unit": "%"},
      {"measurement": "Activity", "setting": "[4]", "result": 17, "unit": "%"},
      {"measurement": "Activity", "setting": "[1]; [12]", "result": 125, "unit": "%"}
    ]},
    {"smiles": "CN1CC[C@]2(O)c3ccccc3N(C)[C@]12c1ccccc1", "note": "[listing 2 of 2 here]", "values": [
      {"measurement": "EC50", "setting": "[11]", "result": 110000, "unit": "nM"}
    ]},
    {"smiles": "CN1CC[C@@]2(O)c3cc(N4CCOCC4)ccc3N(C)[C@@]12c1ccccc1", "values": [
      {"measurement": "Activity", "setting": "[1]", "result": -4.8, "unit": "%"}
    ]},
    {"smiles": "COc1ccc([C@@]23N(C)CC[C@]2(O)c2ccccc2N3C)cc1", "note": "(racemic)", "values": [
      {"measurement": "Activity", "setting": "[1]", "result": "inactive"}
    ]},
    {"smiles": "CO[C@]12CCN(C)[C@@]1(c1ccccc1)N(C)c1ccccc12", "values": [
      {"measurement": "Activity", "setting": "[1]", "result": 21, "unit": "%"}
    ]},
    {"smiles": "CN1c2ccccc2[C@@]2(O)CCN(C(=O)OCc3ccccc3)[C@@]12c1ccccc1", "values": [
      {"measurement": "Activity", "setting": "[1]", "result": 9.6, "unit": "%"}
    ]},
    {"smiles": "COc1ccc2c(c1)[C@@]1(O)CCN(C)[C@@]1(c1ccccc1)N2C", "values": [
      {"measurement": "Activity", "setting": "[1]", "result": 17, "unit": "%"}
    ]},
    {"smiles": "CN1CC[C@]2(O)c3ccccc3N(C)[C@]12c1ccc(Br)cc1", "values": [
      {"measurement": "Activity", "setting": "[1]; [12]", "result": 98, "unit": "%"}
    ]},
    {"smiles": "CN1CC[C@]2(O)c3cc(I)ccc3N(C)[C@]12c1ccccc1", "values": [
      {"measurement": "Activity", "setting": "[1]; [12]", "result": 231, "unit": "%"},
      {"measurement": "Activity", "setting": "[10]", "result": "Active"}
    ]},
    {"smiles": "CN1CC[C@]2(F)c3ccccc3N(C)[C@]12c1ccccc1", "values": [
      {"measurement": "Activity", "setting": "[1]; [12]", "result": 100, "unit": "%"}
    ]}
  ]
}
